ChEMBL document CHEMBL3853327 (J Med Chem, 2016)

Columns and labels:
[1] = VRT (0 to infinity) in Sprague-Dawley rat plasma at 16 mg/kg administered through oral gavage measured at 5 mins to 24 hrs post dosing by LC/MS analysis; type: ADME, organism-based; conditions: in vivo
Procedure, shortened: (§1)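 Male Sprague-Dawley rats, ten randomly split into two groups (n = 5), single gavage dose of 8 or 16 mg·kg−1 in PEG 400/normal saline (70/30, V/V). Jugular sinus blood into heparinized tubes at 5 min to 24 h; plasma separated at 2200g for 8 min, stored −20 °C. Methanol precipitation with internal standard, LC-MS quantitation against plasma standard curves. Parameters reported as mean ± SD.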

[2] = target: Human immunodeficiency virus type 1 reverse transcriptase (Human immunodeficiency virus 1, UniProt Q72547, K103N/Y181C); test: Inhibition of recombinant HIV1 reverse transcriptase K103N/Y181C double mutant using DIG-dUTP/biotin-dUTP/dTTP assessed as suppression of biotin-dUTP incorporation after 1 hr by ELISA
[3] = tested on: Human immunodeficiency virus 1; test: Antiviral activity against HIV1 3B harboring reverse transcriptase Y188L mutant infected in human MT4 cells assessed as protection against virus induced cytotoxicity after 5 days by MTT assay; type: functional, cell-based; conditions: Human immunodeficiency virus 1, 3B, MT4, 120 h
Procedure, shortened: (§2)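 MTT cytopathicity assay in MT-4 cells (6 × 10^5 cells/mL). Compounds serially diluted 5-fold in triplicate wells, run in parallel on infected and mock-infected cells. Virus added at 100−300 CCID50 per well. Viability read spectrophotometrically at 540 and 690 nm after 5 days, using the median OD of three wells. EC50 is the concentration giving 50% protection from viral cytopathogenicity.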

[4] = MRT (0 to infinity) in Sprague-Dawley rat plasma at 16 mg/kg administered through oral gavage measured at 5 mins to 24 hrs post dosing by LC/MS analysis; type: ADME, organism-based; procedure, shortened: as §1
[5] = tested on: Human immunodeficiency virus 1; test: Antiviral activity against HIV1 3B harboring reverse transcriptase K103N mutant infected in human MT4 cells assessed as protection against virus induced cytotoxicity after 5 days by MTT assay; type: functional, cell-based; conditions: Human immunodeficiency virus 1, 3B, MT4, 120 h; procedure, shortened: as §2
[6] = Selectivity index, ratio of CC50 for human mock-infected MT4 cells to EC50 for HIV1 3B harboring reverse transcriptase Y181C mutant infected in human MT4 cells; type: toxicity, cell-based; conditions: MT4 cells (mock-infected for CC50, HIV-1 infected for EC50)
Procedure, shortened: (§3)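 Selectivity index is CC50/EC50. CC50 is the concentration that reduces OD540 of mock-infected MT-4 cells by 50% in the 5-day MTT assay. EC50 is the 50% protection from virus-induced cytopathicity, measured in parallel on infected wells.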

[7] = tested on: Human immunodeficiency virus 1; test: Fold resistance, ratio of EC50 for HIV1 3B harboring reverse transcriptase L100I mutant infected in human MT4 cells to EC50 for wild type HIV1 3B harboring reverse transcriptase infected in human MT4 cells; type: functional
Procedure, shortened: (§4)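 Fold resistance is the EC50 against the mutant HIV-1 strain divided by the EC50 against WT IIIB. Both EC50s come from the MT-4 MTT cytoprotection assay (5-day read, 100−300 CCID50 inoculum).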

[8] = MRT (0 to t) in Sprague-Dawley rat plasma at 16 mg/kg administered through oral gavage measured at 5 mins to 24 hrs post dosing by LC/MS analysis; type: ADME, organism-based; procedure, shortened: as §1
[9] = Cytotoxicity against human mock-infected MT4 cells assessed as reduction in cell viability after 5 days by MTT assay; type: toxicity, cell-based
Procedure, shortened: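 Mock-infected MT-4 cells (6 × 10^5 cells/mL at seeding) with serial 5-fold compound dilutions in triplicate wells. Viability read by MTT after 5 days, absorbance at 540 and 690 nm, median OD of three wells. CC50 is the concentration reducing OD540 of mock-infected cells by 50%.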

[10] = tested on: Human immunodeficiency virus 1; test: Fold resistance, ratio of EC50 for HIV1 3B harboring reverse transcriptase E138K mutant infected in human MT4 cells to EC50 for wild type HIV1 3B harboring reverse transcriptase infected in human MT4 cells; type: functional; procedure, shortened: as §4
Mus musculus [11] = test: Acute toxicity in Kunming mouse assessed as increase in body weight at 2000 mg/kg, ig after 1 week; type: organism-based; conditions: in vivo, po, 168 h
Procedure, shortened: (§5)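 Kunming mice (18−22 g), fasted 12 h, then given a single intragastric dose suspended in PEG-400 (100 or 200 mg·mL−1 for 1000 or 2000 mg·kg−1). Six mice per dose group, half male and half female. Deaths and body-weight gain followed for 1 week.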

[12] = Selectivity index, ratio of CC50 for human mock-infected MT4 cells to EC50 for wild type HIV1 3B harboring reverse transcriptase infected in human MT4 cells; type: toxicity, cell-based; conditions: MT4 cells (mock-infected for CC50, HIV-1 infected for EC50); procedure, shortened: as §3
[13] = tested on: Human immunodeficiency virus 1; test: Antiviral activity against HIV1 3B harboring reverse transcriptase F227L/V106A double mutant infected in human MT4 cells assessed as protection against virus induced cytotoxicity after 5 days by MTT assay; type: functional, cell-based; conditions: Human immunodeficiency virus 1, 3B, MT4, 120 h; procedure, shortened: as §2
[14] = Tmax in Sprague-Dawley rat plasma at 8 mg/kg administered through oral gavage measured at 5 mins to 24 hrs post dosing by LC/MS analysis; type: ADME, organism-based; conditions: in vivo; procedure, shortened: as §1
[15] = AUC (0 to infinity) in Sprague-Dawley rat plasma at 16 mg/kg administered through oral gavage measured at 5 mins to 24 hrs post dosing by LC/MS analysis; type: ADME, organism-based; parameters: dose 16 mg/kg, time infinity, route oral; conditions: in vivo; procedure, shortened: as §1
[16] = VRT (0 to t) in Sprague-Dawley rat plasma at 8 mg/kg administered through oral gavage measured at 5 mins to 24 hrs post dosing by LC/MS analysis; type: ADME, organism-based; conditions: in vivo; procedure, shortened: as §1
[17] = Selectivity index, ratio of CC50 for human mock-infected MT4 cells to EC50 for HIV1 RES056 harboring reverse transcriptase K103N/Y181C double mutant infected in human MT4 cells; type: toxicity, cell-based; conditions: MT4 cells (mock-infected for CC50, HIV-1 infected for EC50); procedure, shortened: as §3
Mus musculus [18] = test: Acute toxicity in Kunming mouse assessed as mortality at 2000 mg/kg, ig after 1 week; type: organism-based; conditions: in vivo, po, 168 h; procedure, shortened: as §5
[19] = Cmax in Sprague-Dawley rat plasma at 16 mg/kg administered through oral gavage measured at 5 mins to 24 hrs post dosing by LC/MS analysis; type: ADME, organism-based; parameters: dose 16 mg/kg, route oral; conditions: in vivo; procedure, shortened: as §1
[20] = Selectivity index, ratio of CC50 for human mock-infected MT4 cells to EC50 for HIV1 3B harboring reverse transcriptase E138K mutant infected in human MT4 cells; type: toxicity, cell-based; conditions: MT4 cells (mock-infected for CC50, HIV-1 infected for EC50); procedure, shortened: as §3
[21] = Inhibition of recombinant wild type HIV1 reverse transcriptase using DIG-dUTP/biotin-dUTP/dTTP assessed as suppression of biotin-dUTP incorporation after 1 hr by ELISA; parameters: species or system Human immunodeficiency virus 1
Procedure, shortened: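 Recombinant WT HIV-1 RT in a Roche colorimetric kit: template plus DIG-dUTP, biotin-dUTP and dTTP, ±inhibitor, 1 h at 37 °C. Product captured on streptavidin plate 1 h at 37 °C, anti-DIG-POD 1 h at 37 °C, ABTS developed at 25 °C, read at OD405. IC50 is the concentration inhibiting biotin-dUTP incorporation by 50%.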

[22] = tested on: Human immunodeficiency virus 1; test: Antiviral activity against HIV1 3B harboring reverse transcriptase L100I mutant infected in human MT4 cells assessed as protection against virus induced cytotoxicity after 5 days by MTT assay; type: functional, cell-based; conditions: Human immunodeficiency virus 1, 3B, MT4, 120 h; procedure, shortened: as §2
[23] = tested on: Human immunodeficiency virus 1; test: Antiviral activity against wild type HIV1 3B harboring reverse transcriptase infected in human MT4 cells assessed as protection against virus induced cytotoxicity after 5 days by MTT assay; type: functional, cell-based; conditions: Human immunodeficiency virus 1, 3B, MT4, 120 h
Procedure, shortened: as §2, with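 “wells.” for “wells. EC50 is the concentration giving 50% protection from viral cytopathogenicity.”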

Cc1cc(C#N)cc(C)c1Oc1nc(NC2CCN(Cc3ccc(S(N)(=O)=O)cc3)CC2)nc2ccsc12
VRT [1]: 25.29 hr2
IC50 [2]: 360 nM
EC50 [3]: 3 nM
MRT inf [4]: 4.16 h
EC50 [5]: 2.9 nM
selectivity ratio [6]: > 78100
Ratio EC50 [7]: <3
MRT last [8]: 3.25 h
CC50 at 120 h [9]: > 228000 nM
Ratio EC50 [10]: <3
Activity (Mus musculus [11]): Non-Toxic
selectivity ratio [12]: > 159000
EC50 [13]: 4.2 nM
Tmax [14]: 1 h
AUC [15]: 1756.7 ng·h/mL
VRT(t) [16]: 7.78 hr2
selectivity ratio [17]: 53500
Activity (Mus musculus [18]): Non-Toxic
Cmax [19]: 472 ng/mL
selectivity ratio [20]: > 75800
IC50 [21]: 300 nM
EC50 [22]: 3.4 nM
EC50 [23]: 1.4 nM
